# Measurements taken from ChEMBL document CHEMBL4033621, “Design, synthesis and biological evaluation of new pyrazolyl-ureas and imidazopyrazolecarboxamides able to interfere with MAPK and PI3K upstream signaling involved in the angiogenesis” (Eur J Med Chem, 2017).
# Calls of active or inactive are those of the source. The calls are words filed in the database; no cut-off is given here.
# Organism: Homo sapiens
# Assay: Effect on VEGF-stimulated MAPK signaling pathway in HUVEC assessed as p38 MAPK phosphorylation level at 20 uM pretreated for 10 mins followed by VEGF stimulation and subsequent compound addition measured after 20 mins by Western blot analysis relative to control
# Details: not given
# Summary of the method: (§1)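 HUVEC grown to confluence in M199 with 10% FCS, ECGS, heparin, hydrocortisone, then starved ≥4 h in medium alone. Pre-incubated 10 min at 37°C with compound 20 µM in DMSO, then VEGF 50 ng/mL plus compound for 20 min. Lysates (30 µg) immunoblotted for phospho-ERK1/2, phospho-p38MAPK or phospho-Akt, with tubulin as loading control. ECL detection, densitometry. Results given relative to VEGF+DMSO on the same blot (100%), ≥2 independent experiments.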
row,Structure (SMILES),Activity
1,O=C(c1cnn2c1N(C(=O)Nc1cccc(C(F)(F)F)c1)C(c1ccccc1)C2)N1CCCCC1 (stereo not given),200 to 300%
2,CCOC(=O)c1cc2n(n1)CC(c1ccccc1)N2C(=O)Nc1ccc(F)cc1 (stereo not given),Active
3,CCCC(O)Cn1ncc(C(=O)OCC)c1NC(=O)Nc1cccc(C(F)(F)F)c1 (stereo not given),180%
4,CCOC(=O)c1cnn(CC(C)O)c1NC(=O)Nc1cccc(C(F)(F)F)c1 (stereo not given),Active
5,CC(C)(C)c1cc2n(n1)CC(c1ccccc1)N2C(=O)Nc1cccc(C(F)(F)F)c1 (stereo not given),140%
6,CC(C)(C)c1cc(NC(=O)Nc2ccccc2F)n(CC(O)c2ccccc2)n1 (stereo not given),-74%
7,CC(C)(C)c1cc(NC(=O)Nc2ccc(F)cc2)n(CC(O)c2ccccc2)n1 (stereo not given),-70%
8,CCOC(=O)c1cc2n(n1)CC(c1ccccc1)N2C(=O)Nc1ccccc1F (stereo not given),Active
9,CC(C)(C)c1cc(NC(=O)Nc2cccc(C(F)(F)F)c2)n(CC(O)c2ccccc2)n1 (stereo not given),Active
10,CCOC(=O)c1cnn(CC(=O)c2ccccc2)c1NC(=O)Nc1cccc(C(F)(F)F)c1,Active
11,CCOC(=O)c1cc2n(n1)CC(c1ccccc1)N2C(=O)Nc1cccc(F)c1 (stereo not given),Active
12,CCOC(=O)c1cc2n(n1)CC(c1ccccc1)N2C(=O)Nc1cccc(C(F)(F)F)c1 (stereo not given),Active
13,CCOC(=O)c1cc(NC(=O)Nc2cccc(F)c2)n(CC(O)c2ccccc2)n1 (stereo not given),Active
14,CC(C)(C)c1cc2n(n1)CC(c1ccccc1)N2C(=O)Nc1ccc(F)cc1 (stereo not given),Active
15,CC(C)(C)c1cc2n(n1)CC(c1ccccc1)N2C(=O)Nc1ccccc1F (stereo not given),Active
16,CCOC(=O)c1cnn(CC(O)CC)c1NC(=O)Nc1cccc(C(F)(F)F)c1 (stereo not given),Active
17,CCOC(=O)c1cnn(CC(=O)c2ccccc2)c1NC(=O)Nc1cccc(F)c1,Active
18,CCOC(=O)c1cnn2c1N(C(=O)Nc1cccc(C(F)(F)F)c1)C(c1ccccc1)C2 (stereo not given),200 to 300%
19,CCOC(=O)c1cnn(CC(=O)c2ccccc2)c1NC(=O)Nc1ccc(F)cc1,Active
20,CCOC(=O)c1cc(NC(=O)Nc2cccc(C(F)(F)F)c2)n(CC(O)c2ccccc2)n1 (stereo not given),-61%
21,CCOC(=O)c1cc(NC(=O)Nc2ccc(F)cc2)n(CC(O)c2ccccc2)n1 (stereo not given),-81%
22,NC(=O)c1cnn2c1N(C(=O)Nc1cccc(C(F)(F)F)c1)C(c1ccccc1)C2 (stereo not given),200 to 300%
23,CC(C)(C)c1cc2n(n1)CC(c1ccccc1)N2C(=O)Nc1cccc(F)c1 (stereo not given),Active
24,CC(C)(C)c1cc(NC(=O)Nc2cccc(F)c2)n(CC(O)c2ccccc2)n1 (stereo not given),199%
25,CCOC(=O)c1cc(NC(=O)Nc2ccccc2F)n(CC(O)c2ccccc2)n1 (stereo not given),97%
26,CCOC(=O)c1cnn(CC(O)c2ccccc2)c1NC(=O)Nc1cccc(C(F)(F)F)c1 (stereo not given),150%
27,CCOC(=O)c1cnn(CC(=O)c2ccccc2)c1NC(=O)Nc1ccccc1F,Active

# Organism: Homo sapiens
# Assay: Effect on VEGF-stimulated MAPK signaling pathway in HUVEC assessed as ERK1/2 phosphorylation level at 20 uM pretreated for 10 mins followed by VEGF stimulation and subsequent compound addition measured after 20 mins by Western blot analysis relative to control
# Details: not given
# Summary of the method: as §1
row,Structure (SMILES),Activity
1,O=C(c1cnn2c1N(C(=O)Nc1cccc(C(F)(F)F)c1)C(c1ccccc1)C2)N1CCCCC1 (stereo not given),83%
2,CCCC(O)Cn1ncc(C(=O)OCC)c1NC(=O)Nc1cccc(C(F)(F)F)c1 (stereo not given),-59%
3,CCOC(=O)c1cnn(CC(C)O)c1NC(=O)Nc1cccc(C(F)(F)F)c1 (stereo not given),Active
4,CC(C)(C)c1cc(NC(=O)Nc2ccccc2F)n(CC(O)c2ccccc2)n1 (stereo not given),Active
5,CC(C)(C)c1cc(NC(=O)Nc2ccc(F)cc2)n(CC(O)c2ccccc2)n1 (stereo not given),-67%
6,CC(C)(C)c1cc(NC(=O)Nc2cccc(C(F)(F)F)c2)n(CC(O)c2ccccc2)n1 (stereo not given),Active
7,CCOC(=O)c1cnn(CC(=O)c2ccccc2)c1NC(=O)Nc1cccc(C(F)(F)F)c1,Active
8,CCOC(=O)c1cc2n(n1)CC(c1ccccc1)N2C(=O)Nc1cccc(C(F)(F)F)c1 (stereo not given),-75%
9,CCOC(=O)c1cc(NC(=O)Nc2cccc(F)c2)n(CC(O)c2ccccc2)n1 (stereo not given),Active
10,CCOC(=O)c1cnn(CC(O)CC)c1NC(=O)Nc1cccc(C(F)(F)F)c1 (stereo not given),inactive
11,CCOC(=O)c1cnn(CC(=O)c2ccccc2)c1NC(=O)Nc1cccc(F)c1,Active
12,CCOC(=O)c1cnn2c1N(C(=O)Nc1cccc(C(F)(F)F)c1)C(c1ccccc1)C2 (stereo not given),-26%
13,CCOC(=O)c1cnn(CC(=O)c2ccccc2)c1NC(=O)Nc1ccc(F)cc1,Active
14,CCOC(=O)c1cc(NC(=O)Nc2cccc(C(F)(F)F)c2)n(CC(O)c2ccccc2)n1 (stereo not given),Active
15,CCOC(=O)c1cc(NC(=O)Nc2ccc(F)cc2)n(CC(O)c2ccccc2)n1 (stereo not given),Active
16,NC(=O)c1cnn2c1N(C(=O)Nc1cccc(C(F)(F)F)c1)C(c1ccccc1)C2 (stereo not given),inactive
17,CC(C)(C)c1cc(NC(=O)Nc2cccc(F)c2)n(CC(O)c2ccccc2)n1 (stereo not given),Active
18,CCOC(=O)c1cc(NC(=O)Nc2ccccc2F)n(CC(O)c2ccccc2)n1 (stereo not given),-89%
19,CCOC(=O)c1cnn(CC(O)c2ccccc2)c1NC(=O)Nc1cccc(C(F)(F)F)c1 (stereo not given),-70%
20,CCOC(=O)c1cnn(CC(=O)c2ccccc2)c1NC(=O)Nc1ccccc1F,inactive

# Organism: Homo sapiens
# Assay: Effect on VEGF-stimulated PI3K signaling pathway in HUVEC assessed as AKT phosphorylation level at 20 uM pretreated for 10 mins followed by VEGF stimulation and subsequent compound addition measured after 20 mins by Western blot analysis relative to control
# Details: not given
# Summary of the method: as §1
row,Structure (SMILES),Activity
1,O=C(c1cnn2c1N(C(=O)Nc1cccc(C(F)(F)F)c1)C(c1ccccc1)C2)N1CCCCC1 (stereo not given),Active
2,CCOC(=O)c1cc2n(n1)CC(c1ccccc1)N2C(=O)Nc1ccc(F)cc1 (stereo not given),Active
3,CCCC(O)Cn1ncc(C(=O)OCC)c1NC(=O)Nc1cccc(C(F)(F)F)c1 (stereo not given),-29%
4,CCOC(=O)c1cnn(CC(C)O)c1NC(=O)Nc1cccc(C(F)(F)F)c1 (stereo not given),Active
5,CC(C)(C)c1cc2n(n1)CC(c1ccccc1)N2C(=O)Nc1cccc(C(F)(F)F)c1 (stereo not given),Active
6,CC(C)(C)c1cc(NC(=O)Nc2ccccc2F)n(CC(O)c2ccccc2)n1 (stereo not given),inactive
7,CC(C)(C)c1cc(NC(=O)Nc2ccc(F)cc2)n(CC(O)c2ccccc2)n1 (stereo not given),-83%
8,CCOC(=O)c1cc2n(n1)CC(c1ccccc1)N2C(=O)Nc1ccccc1F (stereo not given),inactive
9,CCOC(=O)c1cnn(CC(=O)c2ccccc2)c1NC(=O)Nc1cccc(C(F)(F)F)c1,Active
10,CCOC(=O)c1cc2n(n1)CC(c1ccccc1)N2C(=O)Nc1cccc(F)c1 (stereo not given),Active
11,CCOC(=O)c1cc2n(n1)CC(c1ccccc1)N2C(=O)Nc1cccc(C(F)(F)F)c1 (stereo not given),Active
12,CCOC(=O)c1cc(NC(=O)Nc2cccc(F)c2)n(CC(O)c2ccccc2)n1 (stereo not given),51%
13,CC(C)(C)c1cc2n(n1)CC(c1ccccc1)N2C(=O)Nc1ccc(F)cc1 (stereo not given),Active
14,CC(C)(C)c1cc2n(n1)CC(c1ccccc1)N2C(=O)Nc1ccccc1F (stereo not given),inactive
15,CCOC(=O)c1cnn(CC(O)CC)c1NC(=O)Nc1cccc(C(F)(F)F)c1 (stereo not given),Active
16,CCOC(=O)c1cnn(CC(=O)c2ccccc2)c1NC(=O)Nc1cccc(F)c1,63%
17,CCOC(=O)c1cnn2c1N(C(=O)Nc1cccc(C(F)(F)F)c1)C(c1ccccc1)C2 (stereo not given),Active
18,CCOC(=O)c1cnn(CC(=O)c2ccccc2)c1NC(=O)Nc1ccc(F)cc1,96%
19,CCOC(=O)c1cc(NC(=O)Nc2cccc(C(F)(F)F)c2)n(CC(O)c2ccccc2)n1 (stereo not given),inactive
20,CCOC(=O)c1cc(NC(=O)Nc2ccc(F)cc2)n(CC(O)c2ccccc2)n1 (stereo not given),inactive
21,NC(=O)c1cnn2c1N(C(=O)Nc1cccc(C(F)(F)F)c1)C(c1ccccc1)C2 (stereo not given),Active
22,CC(C)(C)c1cc2n(n1)CC(c1ccccc1)N2C(=O)Nc1cccc(F)c1 (stereo not given),Active
23,CC(C)(C)c1cc(NC(=O)Nc2cccc(F)c2)n(CC(O)c2ccccc2)n1 (stereo not given),Active
24,CCOC(=O)c1cc(NC(=O)Nc2ccccc2F)n(CC(O)c2ccccc2)n1 (stereo not given),inactive
25,CCOC(=O)c1cnn(CC(O)c2ccccc2)c1NC(=O)Nc1cccc(C(F)(F)F)c1 (stereo not given),-37%
26,CCOC(=O)c1cnn(CC(=O)c2ccccc2)c1NC(=O)Nc1ccccc1F,inactive

# System: HUVEC
# Assay: Antimigratory activity against VEGF-stimulated HUVEC at 20 uM measured up to 15 hrs in presence of CMFDA probe by microscopy-based wound healing assay
# Assay type: functional, cell-based
# Details: Homo sapiens
# Summary of the method: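 Confluent HUVEC (48 h growth) labelled with CMFDA (1:5000 of 10 mM stock), scratched with sterile tip, washed with PBS, then given VEGF 50 ng/mL plus compound 20 µM (DMSO control). Wounds imaged at 0 and 15 h by microscopy. Colonized area = area 0 h − area 15 h, expressed as percent of control set at 100%.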
row,Structure (SMILES),Activity
1,O=C(c1cnn2c1N(C(=O)Nc1cccc(C(F)(F)F)c1)C(c1ccccc1)C2)N1CCCCC1 (stereo not given),inactive
2,CCOC(=O)c1cc2n(n1)CC(c1ccccc1)N2C(=O)Nc1ccc(F)cc1 (stereo not given),inactive
3,CCCC(O)Cn1ncc(C(=O)OCC)c1NC(=O)Nc1cccc(C(F)(F)F)c1 (stereo not given),Active
4,CCOC(=O)c1cnn(CC(C)O)c1NC(=O)Nc1cccc(C(F)(F)F)c1 (stereo not given),inactive
5,CC(C)(C)c1cc2n(n1)CC(c1ccccc1)N2C(=O)Nc1cccc(C(F)(F)F)c1 (stereo not given),inactive
6,CC(C)(C)c1cc(NC(=O)Nc2ccccc2F)n(CC(O)c2ccccc2)n1 (stereo not given),inactive
7,CC(C)(C)c1cc(NC(=O)Nc2ccc(F)cc2)n(CC(O)c2ccccc2)n1 (stereo not given),inactive
8,CCOC(=O)c1cc2n(n1)CC(c1ccccc1)N2C(=O)Nc1ccccc1F (stereo not given),inactive
9,CC(C)(C)c1cc(NC(=O)Nc2cccc(C(F)(F)F)c2)n(CC(O)c2ccccc2)n1 (stereo not given),inactive
10,CCOC(=O)c1cnn(CC(=O)c2ccccc2)c1NC(=O)Nc1cccc(C(F)(F)F)c1,inactive
11,CCOC(=O)c1cc2n(n1)CC(c1ccccc1)N2C(=O)Nc1cccc(F)c1 (stereo not given),inactive
12,CCOC(=O)c1cc2n(n1)CC(c1ccccc1)N2C(=O)Nc1cccc(C(F)(F)F)c1 (stereo not given),inactive
13,CCOC(=O)c1cc(NC(=O)Nc2cccc(F)c2)n(CC(O)c2ccccc2)n1 (stereo not given),inactive
14,CC(C)(C)c1cc2n(n1)CC(c1ccccc1)N2C(=O)Nc1ccc(F)cc1 (stereo not given),inactive
15,CC(C)(C)c1cc2n(n1)CC(c1ccccc1)N2C(=O)Nc1ccccc1F (stereo not given),inactive
16,CCOC(=O)c1cnn(CC(O)CC)c1NC(=O)Nc1cccc(C(F)(F)F)c1 (stereo not given),inactive
17,CCOC(=O)c1cnn(CC(=O)c2ccccc2)c1NC(=O)Nc1cccc(F)c1,inactive
18,CCOC(=O)c1cnn2c1N(C(=O)Nc1cccc(C(F)(F)F)c1)C(c1ccccc1)C2 (stereo not given),inactive
19,CCOC(=O)c1cnn(CC(=O)c2ccccc2)c1NC(=O)Nc1ccc(F)cc1,inactive
20,CCOC(=O)c1cc(NC(=O)Nc2cccc(C(F)(F)F)c2)n(CC(O)c2ccccc2)n1 (stereo not given),inactive
21,CCOC(=O)c1cc(NC(=O)Nc2ccc(F)cc2)n(CC(O)c2ccccc2)n1 (stereo not given),inactive
22,NC(=O)c1cnn2c1N(C(=O)Nc1cccc(C(F)(F)F)c1)C(c1ccccc1)C2 (stereo not given),inactive
23,CC(C)(C)c1cc2n(n1)CC(c1ccccc1)N2C(=O)Nc1cccc(F)c1 (stereo not given),inactive
24,CC(C)(C)c1cc(NC(=O)Nc2cccc(F)c2)n(CC(O)c2ccccc2)n1 (stereo not given),inactive
25,CCOC(=O)c1cc(NC(=O)Nc2ccccc2F)n(CC(O)c2ccccc2)n1 (stereo not given),inactive
26,CCOC(=O)c1cnn(CC(O)c2ccccc2)c1NC(=O)Nc1cccc(C(F)(F)F)c1 (stereo not given),inactive
27,CCOC(=O)c1cnn(CC(=O)c2ccccc2)c1NC(=O)Nc1ccccc1F,inactive
